In ChEMBL document CHEMBL1140443, “Inhibitors of apoptosis in lymphocytes: synthesis and biological evaluation of compounds related to pifithrin-alpha” (J Med Chem, 2005):

How the values were obtained:
Mus musculus [1] = organism: Mus musculus; assay: Average percent survival of C57Bl/6 mice thymocytes from Dexamethasone (5 uM) induced apoptosis at 10 uM
Mus musculus [2] = organism: Mus musculus; assay: Concentration required to inhibit dexamethasone-induced death of mice thymocytes; type: functional, organism-based
Method in brief: (§1)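 Thymocytes from young C57Bl/6 mice, cultured at 37 °C in 5% CO2 in RPMI 1640 with 10% FBS and penicillin/streptomycin, plated at 10⁷ cells/mL. Cells were preincubated 30 min with graded compound concentrations (DMSO stock), then given 5 μM dexamethasone for 6 h. Cells were stained 30 min with 40 nM DiOC6 and 5 μg/mL PI and read by flow cytometry; DiOC6-high/PI-low cells were scored viable. EC50 was taken from a nonlinear one-site fit, with its 95% confidence interval.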

[3] = Concentration for 95% confidence interval (CI) in dexamethasone-induced mice thymocytes; range 3.95-5.75 uM; type: functional, Mus musculus
Method in brief: as §1

[4] = Concentration for 95% confidence interval (CI) in dexamethasone-induced mice thymocytes; range 3.86-13.70 uM; type: functional, Mus musculus
Method in brief: as §1

[5] = Concentration for 95% confidence interval (CI) in dexamethasone-induced mice thymocytes; range 0.94-1.82 uM; type: functional, Mus musculus
Method in brief: as §1

[6] = Concentration for 95% confidence interval (CI) in dexamethasone-induced mice thymocytes; range 4.08-13.75 uM; type: functional, Mus musculus
Method in brief: as §1

[7] = Concentration for 95% confidence interval (CI) in dexamethasone-induced mice thymocytes; range 0.95-1.57 uM; type: functional, Mus musculus
Method in brief: as §1

[8] = Concentration for 95% confidence interval (CI) in dexamethasone-induced mice thymocytes; range 4.08-8.01 uM; type: functional, Mus musculus
Method in brief: as §1

[9] = Concentration for 95% confidence interval (CI) in dexamethasone-induced mice thymocytes; range 8.49-12.32 uM; type: functional, Mus musculus
Method in brief: as §1

[10] = Concentration for 95% confidence interval (CI) in dexamethasone-induced mice thymocytes; range 1.51-2.24 uM; type: functional, Mus musculus
Method in brief: as §1

[11] = Concentration for 95% confidence interval (CI) in dexamethasone-induced mice thymocytes; range 6.02-8.76 uM; type: functional, Mus musculus
Method in brief: as §1

[12] = Concentration for 95% confidence interval (CI) in dexamethasone-induced mice thymocytes; range 2.78-5.16 uM; type: functional, Mus musculus
Method in brief: as §1

[13] = Concentration for 95% confidence interval (CI) in dexamethasone-induced mice thymocytes; range 4.64-7.91 uM; type: functional, Mus musculus
Method in brief: as §1

[14] = Concentration for 95% confidence interval (CI) in dexamethasone-induced mice thymocytes; range 3.26-8.82 uM; type: functional, Mus musculus
Method in brief: as §1

[15] = Concentration for 95% confidence interval (CI) in dexamethasone-induced mice thymocytes; range 1.76-2.98 uM; type: functional, Mus musculus
Method in brief: as §1

[16] = Concentration for 95% confidence interval (CI) in dexamethasone-induced mice thymocytes; range 2.78-34.83 uM; type: functional, Mus musculus
Method in brief: as §1

[17] = Concentration for 95% confidence interval (CI) in dexamethasone-induced mice thymocytes; range 2.95-5.88 uM; type: functional, Mus musculus
Method in brief: as §1

[18] = Concentration for 95% confidence interval (CI) in dexamethasone-induced mice thymocytes; range 1.45-2.80 uM; type: functional, Mus musculus
Method in brief: as §1

[19] = Concentration for 95% confidence interval (CI) in dexamethasone-induced mice thymocytes; range 3.45-4.69 uM; type: functional, Mus musculus
Method in brief: as §1

[20] = Concentration for 95% confidence interval (CI) in dexamethasone-induced mice thymocytes; range 2.86-6.89 uM; type: functional, Mus musculus
Method in brief: as §1

[21] = Concentration for 95% confidence interval (CI) in dexamethasone-induced mice thymocytes; range 0.11-1.08 uM; type: functional, Mus musculus
Method in brief: as §1

[22] = Concentration for 95% confidence interval (CI) in dexamethasone-induced mice thymocytes; range 4.61-7.00 uM; type: functional, Mus musculus
Method in brief: as §1

[23] = Concentration for 95% confidence interval (CI) in dexamethasone-induced mice thymocytes; range 3.07-5.28 uM; type: functional, Mus musculus
Method in brief: as §1

Row | Structure (SMILES) | Survival (Mus musculus [1]) | EC50 (Mus musculus [2]) | further results
1 | COc1ccc(-c2cn3c4c(sc3n2)CCCC4)cc1 | 28% | – | –
2 | c1ccc2cc(-c3ccc(-c4cn5c6c(sc5n4)CCCC6)cc3)ccc2c1 | 57% | 4.77 µM | CI [3]: 5.75 µM
3 | Cc1ccc(C(=O)Cn2c(=O)sc3ccccc32)cc1 | 30% | – | –
4 | Cc1ccc(C(=O)CNc2ncnc3ccccc23)cc1 | 32% | – | –
5 | Cc1ccc(C(=O)Cn2c(=N)sc3ccccc32)cc1 | 21% | > 10 µM | –
6 | N=c1sc2ccccc2n1CC(=O)c1ccc(C2CCCC2)cc1 | 33% | – | –
7 | N=c1sc2c(n1CC(=O)c1ccc([N+](=O)[O-])cc1)CCCC2 | 21% | – | –
8 | N=c1sc2c(n1CC(=O)c1ccc(Cl)c(Cl)c1)CCCC2 | 57% | 7.28 µM | CI [4]: 13.7 µM
9 | Cc1ccc(-c2cn3c(n2)sc2cc(N)ccc23)cc1 | 27% | – | –
10 | Brc1ccc(-c2cn3c(n2)sc2ccccc23)cc1 | 22% | – | –
11 | N=c1sc2c(n1CC(=O)c1ccc(N3CCCC3)cc1)CCCC2 | 77% | 1.31 µM | CI [5]: 1.82 µM
12 | c1ccc(-c2ccc(-c3cn4c(n3)sc3ccccc34)cc2)cc1 | 59% | 8.12 µM | CI [6]: 13.75 µM
13 | Cc1ccc(-c2cn3c(n2)sc2ccccc23)cc1 | 73% | 1.22 µM | CI [7]: 1.57 µM
14 | CC(=O)N1C(c2ccc(C)cc2)N=C2c3ccccc3N=CN21 (stereo unspecified) | 23% | – | –
15 | Fc1ccc(-c2cn3c4c(sc3n2)CCCC4)cc1F | 44% | – | –
16 | c1ccc(-c2cn3c4c(sc3n2)CCCC4)cc1 | 19% | – | –
17 | Cc1ccc(-c2nc3c4ccccc4ncn3n2)cc1 | 17% | – | –
18 | Cc1ccc(S(=O)(=O)Nc2nc3ccccc3s2)cc1 | 26% | – | –
19 | N=c1sc2c(n1CC(=O)c1ccccc1Cl)CCCC2 | 65% | 5.72 µM | CI [8]: 8.01 µM
20 | Cc1ccc(Cn2c(=N)sc3ccccc32)cc1 | 8% | – | –
21 | Cc1ccc(C(=O)CSc2nc3ccccc3[nH]2)cc1 | 15% | – | –

Row | Structure (SMILES) | Survival (Mus musculus [1]) | EC50 (Mus musculus [2]) | further results
22 | Fc1cccc(-c2cn3c4c(sc3n2)CCCC4)c1 | 34% | – | –
23 | c1ccc(-c2cn3c(n2)sc2ccccc23)cc1 | 73% | 10.2 µM | CI [9]: 12.32 µM
24 | N=c1sc2c(n1CC(=O)c1ccc(Br)cc1)CCCC2 | 31% | – | –
25 | FC(F)(F)c1ccc(-c2cn3c4c(sc3n2)CCCC4)cc1 | 27% | – | –
26 | Cc1ccc(-c2cn3c(n2)nc(O)c2ccccc23)cc1 | 28% | – | –
27 | N=c1sc2c(n1CC(=O)c1ccc(OC(=O)c3ccccc3)cc1)CCCC2 | 17% | – | –
28 | Cc1ccc(-c2nc3sc4ccccc4n3c2Br)cc1 | 24% | – | –
29 | Cc1ccc(-c2csc3nc4ccccc4n23)cc1 | 48% | – | –
30 | c1ccc2c(c1)sc1nc(-c3ccc(C4CCCC4)cc3)cn12 | 36% | – | –
31 | CCN(CC)c1ccc(C(=O)Cn2c3c(sc2=N)CCCC3)cc1 | 70% | 1.84 µM | CI [10]: 2.24 µM
32 | N=c1sc2c(n1CC(=O)c1ccc(F)c(F)c1)CCCC2 | 40% | – | –
33 | N#Cc1ccc(-c2cn3c4c(sc3n2)CCCC4)cc1 | 21% | – | –
34 | N=c1sc2ccccc2n1Cc1ccccc1 | 20% | – | –
35 | N=c1sc2c(n1CC(=O)c1ccc(F)cc1)CCCC2 | 48% | – | –
36 | Cc1ccc(C(=O)Cn2c3c(sc2=O)CCCC3)cc1 | 40% | – | –
37 | N=c1sc2ccccc2n1CC(=O)c1ccc(-c2ccccc2)cc1 | 66% | 7.26 µM | CI [11]: 8.76 µM
38 | c1ccc(-c2ccc(-c3cn4c5c(sc4n3)CCCC5)cc2)cc1 | 75% | 3.79 µM | CI [12]: 5.16 µM
39 | N=c1sc2c(n1CC(=O)c1ccccc1)CCCC2 | 59% | 6.06 µM | CI [13]: 7.91 µM
40 | Fc1ccc(-c2cn3c4c(sc3n2)CCCC4)cc1 | 33% | – | –
41 | Clc1ccc(-c2cn3c4c(sc3n2)CCCC4)cc1Cl | 36% | – | –
42 | N=c1sc2c(n1CC(=O)c1ccc(Cl)cc1)CCCC2 | 59% | 5.37 µM | CI [14]: 8.82 µM

Row | Structure (SMILES) | Survival (Mus musculus [1]) | EC50 (Mus musculus [2]) | further results
43 | N=c1sc2c(n1CC(=O)c1ccc(-c3ccccc3)cc1)CCCC2 | 65% | 2.29 µM | CI [15]: 2.98 µM
44 | c1cc(N2CCCC2)ccc1-c1cn2c3c(sc2n1)CCCC3 | 50% | > 10 µM | –
45 | Cc1ccc(C(=O)Cn2c(=N)oc3ccc(Cl)cc32)cc1 | 19% | – | –
46 | CCOC(=O)Cn1c2c(sc1=N)CCCC2 | 27% | – | –
47 | [N-]=[N+]=Nc1ccc(-c2cn3c4c(sc3n2)CCCC4)cc1 | 50% | – | –
48 | N=c1sc2ccccc2n1CC(=O)c1ccc(N2CCCC2)cc1 | 64% | 9.84 µM | CI [16]: 34.83 µM
49 | N#Cc1ccc(C(=O)Cn2c3c(sc2=N)CCCC3)cc1 | 40% | – | –
50 | Cc1ccc(-c2cn3c(n2)sc2cc(Br)ccc23)cc1 | 39% | – | –
51 | N=c1sc2ccccc2n1CC(=O)c1ccccc1 | 20% | – | –
52 | Clc1ccccc1-c1cn2c3c(sc2n1)CCCC3 | 37% | – | –
53 | Oc1ccc(-c2cn3c4c(sc3n2)CCCC4)cc1 | 21% | – | –
54 | Cc1ccc(/C=N/Nc2ncnc3ccccc23)cc1 | 23% | – | –
55 | Cc1ccc(C(=O)Cn2ccsc2=N)cc1 | 27% | – | –
56 | Cc1ccc(C(=O)Cn2c3c(sc2=N)CCCC3)cc1 | 72% | 4.16 µM | CI [17]: 5.88 µM
57 | Cc1ccc(C(=O)CSc2nc3ccccc3s2)cc1 | 16% | – | –
58 | CSC(=N)NC(=O)c1ccccc1NCC(=O)c1ccc(C)cc1 | 31% | – | –
59 | Cc1ccc(-c2cn3c4c(sc3n2)CCCC4)cc1 | 54% | 2.01 µM | CI [18]: 2.8 µM
60 | N=c1sc2c(n1CC(=O)c1ccc(C(F)(F)F)cc1)CCCC2 | 36% | – | –
61 | c1ccc2cc(-c3ccc(-c4cn5c(n4)sc4ccccc45)cc3)ccc2c1 | 75% | 4.02 µM | CI [19]: 4.69 µM
62 | O=C(Oc1ccc(-c2cn3c4c(sc3n2)CCCC4)cc1)c1ccccc1 | 23% | – | –
63 | Cc1ccc(-c2cn3cnc4ccccc4c3n2)cc1 | 26% | – | –

Row | Structure (SMILES) | Survival (Mus musculus [1]) | EC50 (Mus musculus [2]) | further results
64 | Nc1ccc(-c2cn3c4c(sc3n2)CCCC4)cc1 | 18% | – | –
65 | N=c1sc2ccccc2n1CC(=O)c1ccc(-c2ccc3ccccc3c2)cc1 | 62% | > 10 µM | –
66 | Cc1cn2c(n1)sc1ccccc12 | 22% | – | –
67 | C#CCn1c(=N)sc2ccccc21 | 23% | – | –
68 | Cc1ccc(-c2cn3ccsc3n2)cc1 | 27% | – | –
69 | COc1ccc2c(c1)sc1nc(-c3ccc(C)cc3)cn12 | 68% | 4.44 µM | CI [20]: 6.89 µM
70 | Cc1ccc(C(=O)Cn2c(=O)oc(=O)c3ccccc32)cc1 | 28% | – | –
71 | Cc1ccc(-c2cn3c(n2)sc2cc(O)ccc23)cc1 | 19% | – | –
72 | Cc1ccc(C(=O)Cn2/c(=N/S(=O)(=O)c3ccccc3)sc3ccccc32)cc1 | 48% | – | –
73 | COc1ccc(C(=O)Cn2c3c(sc2=N)CCCC3)cc1 | 66% | 7.54 µM | –
74 | c1ccc2c(c1)sc1nc(-c3ccc(N4CCCC4)cc3)cn12 | 78% | 0.35 µM | CI [21]: 1.08 µM
75 | [N-]=[N+]=Nc1ccc(C(=O)Cn2c3c(sc2=N)CCCC3)cc1 | 56% | 5.68 µM | CI [22]: 7 µM
76 | Brc1ccc(-c2cn3c4c(sc3n2)CCCC4)cc1 | 35% | – | –
77 | N=c1sc2c(n1CC(=O)c1cccc(F)c1)CCCC2 | 54% | 9.69 µM | –
78 | N=c1sc2c(n1CC(=O)c1ccc(-c3ccc4ccccc4c3)cc1)CCCC2 | 58% | 4.02 µM | CI [23]: 5.28 µM
79 | O=[N+]([O-])c1ccc(-c2cn3c4c(sc3n2)CCCC4)cc1 | 11% | – | –
80 | Clc1ccc(-c2cn3c4c(sc3n2)CCCC4)cc1 | 35% | – | –
81 | c1ccc(-c2cnc3sc4ccccc4n23)cc1 | 15% | – | –
82 | O=C(O)c1ccc(-c2cn3c4c(sc3n2)CCCC4)cc1 | 20% | – | –
83 | Cc1ccc(-c2cn3c(n2)nc(Cl)c2ccccc23)cc1 | 46% | – | –
84 | Cc1ccc(-c2nc3sc4c(n3c2Br)CCCC4)cc1 | 27% | – | –
